Test results published in ChEMBL document CHEMBL1149790, “Synthesis of some novel thiourea derivatives obtained from 5-[(4-aminophenoxy)methyl]-4-alkyl/aryl-2,4-dihydro-3H-1,2,4-triazole-3-thiones and evaluation as antiviral/anti-HIV and anti-tuberculosis agents” (Eur J Med Chem, 2008).
Values after ≈ are worked out from the molar mass of the structure shown. Active and inactive are the calls of the source. The rule behind the calls is not given here.

Assays:
[1] = system: Mycolicibacterium aurum; test: Antitubercular activity against Mycobacterium aurum A1; assay type: functional
[2] = system: Mycobacterium tuberculosis; test: Antitubercular activity against Mycobacterium tuberculosis H37Rv
[3] = system: Mycobacterium avium; test: Antitubercular activity against Mycobacterium avium; assay type: functional
[4] = system: Vesicular stomatitis virus; test: Antiviral activity against vesicular stomatitis virus in human HeLa cells assessed as inhibition of virus-induced cytopathogenicity; assay type: functional
In short: (§1)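 Confluent cell monolayers (E6SM, HEL, HeLa or Vero, per line) inoculated with 100 CCID50 virus; 1 h adsorption, residual virus removed, then incubated with compound at 400, 200, 100 … µg/ml. Cytopathicity scored once complete in untreated virus controls; MIC = concentration inhibiting virus-induced cytopathicity.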

[5] = system: Mammalian orthoreovirus 1; test: Antiviral activity against Reo virus 1 in african green monkey Vero cells assessed as reduction of virus-induced cytopathogenicity; assay type: functional; in short: as §1
[6] = system: Human immunodeficiency virus 1; test: Antiviral activity against HIV1 3B in human MT4 cells assessed as protection against virus-induced cytopathogenicity by MTT assay; assay type: functional, organism-based; design: Activity: concentration or dose not given beside the values; details: for IC50: Human immunodeficiency virus 1, 3B, MT4
In short: (§2)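 MT-4 cells at 6 × 10⁵ cells/ml infected with HIV-1 IIIB or HIV-2 ROD at 100–300 CCID50; compounds in serial five-fold dilutions, triplicate mock- and virus-infected wells. MTT viability read at 540 and 690 nm after 5 days, median OD of three wells; EC50 = 50% protection from viral cytopathic effect.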

[7] = system: Human alphaherpesvirus 1; test: Antiviral activity against thymidine kinase deficient and acyclovir resistant HSV1 KOS in human E6SM cells assessed as reduction of virus-induced cytopathogenicity; assay type: functional; details: Human alphaherpesvirus 1, KOS; in short: as §1
[8] = system: Punta Toro virus; test: Antiviral activity against Punta Toro virus in african green monkey Vero cells assessed as reduction of virus-induced cytopathogenicity; assay type: functional; in short: as §1
[9] = system: Coxsackievirus B4; test: Antiviral activity against Coxsackie virus B4 in human HeLa cells assessed as inhibition of virus-induced cytopathogenicity; assay type: functional; details: Enterovirus B; in short: as §1
[10] = system: Respiratory syncytial virus; test: Antiviral activity against respiratory syncytial virus in human HeLa cells assessed as inhibition of virus-induced cytopathogenicity; assay type: functional; in short: as §1
[11] = system: Human respirovirus 3; test: Antiviral activity against Parainfluenza 3 virus in african green monkey Vero cells assessed as reduction of virus-induced cytopathogenicity; assay type: functional; in short: as §1
[12] = system: Human alphaherpesvirus 1; test: Antiviral activity against thymidine kinase deficient and acyclovir resistant HSV1 KOS in human HEL cells assessed as reduction of virus-induced cytopathogenicity; assay type: functional; details: Human alphaherpesvirus 1, KOS; in short: as §1
[13] = system: E6SM; test: (§3) Cytotoxicity against human E6SM cells; assay type: cell-based; details: e6sm
In short: (§4)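 Uninfected cell cultures exposed to test compounds alongside antiviral assays; minimum cytotoxic concentration (MCC) = concentration causing a microscopically detectable alteration of cell morphology.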

[14] = system: Vero; test: Cytotoxicity against african green monkey Vero cells; assay type: cell-based; details: chlorocebus sabaeus; in short: as §4
[15] = system: Human alphaherpesvirus 1; test: Antiviral activity against HSV1 KOS in human E6SM cells assessed as reduction of virus-induced cytopathogenicity; assay type: functional; details: Human alphaherpesvirus 1, KOS; in short: as §1
[16] = system: Vesicular stomatitis virus; test: Antiviral activity against in Vesicular stomatitis virus in human E6SM cells assessed as reduction of virus-induced cytopathogenicity; assay type: functional; in short: as §1
[17] = system: Human alphaherpesvirus 2; test: Antiviral activity against HSV2 G in human HEL cells assessed as reduction of virus-induced cytopathogenicity; assay type: functional; details: Human alphaherpesvirus 2, G; in short: as §1
[18] = system: Human alphaherpesvirus 1; test: Antiviral activity against HSV1 KOS in human HEL cells assessed as reduction of virus-induced cytopathogenicity; assay type: functional; details: Human alphaherpesvirus 1, KOS; in short: as §1
[19] = system: Vesicular stomatitis virus; test: Antiviral activity against in Vesicular stomatitis virus in human HEL cells assessed as reduction of virus-induced cytopathogenicity; assay type: functional; in short: as §1
[20] = Cytotoxicity against human HEL cells assessed as alteration of cell morphology; assay type: cell-based; in short: as §4
[21] = system: Human alphaherpesvirus 2; test: Antiviral activity against HSV2 G in human E6SM cells assessed as reduction of virus-induced cytopathogenicity; assay type: functional; details: Human alphaherpesvirus 2, G; in short: as §1
[22] = Cytotoxicity against human HeLa cells; assay type: cell-based; in short: as §4
[23] = system: Coxsackievirus B4; test: Antiviral activity against Coxsackie virus B4 in african green monkey Vero cells assessed as reduction of virus-induced cytopathogenicity; assay type: functional; details: Enterovirus B; in short: as §1
[24] = system: Human immunodeficiency virus 2; test: Antiviral activity against HIV2 ROD in human MT4 cells assessed as protection against virus-induced cytopathogenicity by MTT assay; assay type: functional, organism-based; design: Activity: concentration or dose not given beside the values; details: for IC50: Human immunodeficiency virus 2, ROD, MT4; in short: as §2
[25] = system: Sindbis virus; test: Antiviral activity against Sindbis virus in african green monkey Vero cells assessed as reduction of virus-induced cytopathogenicity; assay type: functional; in short: as §1
[26] = Cytotoxicity against human MT4 cells by MTT assay; assay type: cell-based
In short: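 Mock-infected MT-4 cells (6 × 10⁵ cells/ml) with serial five-fold compound dilutions in triplicate; MTT reduction read at 540 and 690 nm after 5 days, median OD of three wells; CC50 = concentration reducing OD540 of mock-infected control by 50%.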

[27] = as §3; assay type: cell-based; details: E6SM cells; in short: as §4
[28] = system: Human betaherpesvirus 5; test: Antiviral activity against human cytomegalovirus AD169 infected HEL cells assessed as reduction in virus plaque formation; assay type: functional, organism-based; details: Human betaherpesvirus 5, AD169, HEL
[29] = system: Mycobacterium tuberculosis; test: Antitubercular activity against Mycobacterium tuberculosis H37Rv at 6.25 ug/ml by MABA assay; assay type: functional
[30] = system: Human alphaherpesvirus 3; test: Antiviral activity against TK- VZV 07/1 infected HEL cells assessed as reduction in virus plaque formation; assay type: functional, organism-based; details: Human alphaherpesvirus 3, 07/1, HEL
[31] = system: Human betaherpesvirus 5; test: Antiviral activity against human cytomegalovirus Davis infected HEL cells assessed as reduction in virus plaque formation; assay type: functional, organism-based; details: Human betaherpesvirus 5, Davis
[32] = system: Human alphaherpesvirus 3; test: Antiviral activity against TK+ VZV OKA infected HEL cells assessed as reduction in virus plaque formation; assay type: functional, organism-based; details: Human alphaherpesvirus 3, OKA
[33] = Cytotoxicity against human HEL cells assessed as reduction of cell growth; assay type: cell-based
In short: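 HEL cells; CC50 = compound concentration reducing cell growth by 50%.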

Compound	MIC [4] [µg/mL]	MIC [5] [µg/mL]	Activity [6] [%]	IC50 [6] [µg/mL]	MIC [7] [µg/mL]	MIC [8] [µg/mL]	MIC [9] [µg/mL]	MIC [10] [µg/mL]	MIC [11] [µg/mL]	MIC [12] [µg/mL]	Activity [14] [µg/mL]	MIC [15] [µg/mL]	MIC [16] [µg/mL]	MIC [17] [µg/mL]	MIC [18] [µg/mL]	MIC [19] [µg/mL]	MCC [20] [µg/mL]	MIC [21] [µg/mL]	MCC [22] [µg/mL]	MIC [23] [µg/mL]	further results
CC(C)CCOc1ccc(NC(=S)Nc2ccc(OCCC(C)C)cc2)cc1 [TIOCARLIDE]																					MIC [1]: 2 µg/mL (≈ 4.99 µM); MIC [2]: 2.5 µg/mL (≈ 6.24 µM); MIC [3]: 2 µg/mL (≈ 4.99 µM)
CCCCCCNC(=S)Nc1ccc(-c2n[nH]c(=S)n2CCCCCC)cc1	> 3.2	> 3.2	3	> 1.71	> 3.2	> 3.2	> 3.2	> 3.2	> 3.2	> 3.2	16	> 3.2	> 3.2	> 3.2	> 3.2	> 3.2	16	> 3.2	16	> 3.2	Activity [13]: 16 µg/mL; Activity [24]: 1%; IC50 [24]: > 1.71 µg/mL; MIC [25]: > 3.2 µg/mL; CC50 [26]: 1.71 µg/mL (≈ 4.07 µM)
CCn1c(COc2ccc(NC(=S)NC)cc2)n[nH]c1=S	> 80	> 80	1.5	> 68.1	> 400	> 80	> 80	> 80	> 80	> 400	400	> 400	> 400	> 400	> 400	> 400	> 400	> 400	400	> 80	MCC [27]: > 400 µg/mL; EC50 [28]: 63 µg/mL (≈ 195 µM); Activity [29]: inactive; EC50 [30]: 88 µg/mL (≈ 272 µM); EC50 [31]: > 100 µg/mL; EC50 [32]: > 100 µg/mL; CC50 [33]: > 50 µg/mL; Activity [24]: 2%; IC50 [24]: > 77.9 µg/mL; MIC [25]: > 80 µg/mL; CC50 [26]: 76.8 µg/mL (≈ 237 µM)
